Test results: ChEMBL document CHEMBL3992565, “Discovery of [1,2,3]Triazolo[4,5-d]pyrimidine Derivatives as Novel LSD1 Inhibitors” (ACS Med Chem Lett, 2017)
Active and inactive are the calls of the source. No cut-off for these calls is given here.

How the values were obtained:
[1] = test system: MGC-803; experiment: Antiproliferative activity against human MGC803 cells after 5 days by MTT assay; settings: MGC-803, 120 h
[2] = species on record: Homo sapiens; experiment: Activity at histone lysine methyltransferase in human MGC803 cells assessed as effect on H3K9me1 level up to 4 uM after 5 days by Western blot method; type: cell-based
Method in brief: (§1)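 MGC-803 gastric cancer cells, which overexpress LSD1, were treated at the indicated concentrations. Several histone methylation marks were then probed by Western blot. Each experiment was run independently at least three times.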

[3] = species on record: Homo sapiens; experiment: Activity at histone lysine methyltransferase in human MGC803 cells assessed as effect on H3K9me2 level up to 4 uM after 5 days by Western blot method; type: cell-based; method in brief: as §1
[4] = species on record: Homo sapiens; experiment: Activity at histone demethylase in human MGC803 cells assessed as effect on H3K4me3 level up to 4 uM after 5 days by Western blot method; type: cell-based; method in brief: as §1
[5] = species on record: Homo sapiens; experiment: Activity at histone lysine methyltransferase in human MGC803 cells assessed as effect on H3K4me3 level up to 4 uM after 5 days by Western blot method; type: cell-based; method in brief: as §1
[6] = target: T1, MAO-A (Homo sapiens, UniProt P21397); experiment: Inhibition of MAO-A (unknown origin) at 1 uM using luciferin-derived luminogenic substrate by MAO-Glo assay relative to control; settings: MAO-A enzyme (unknown origin), probe luciferin-derived luminogenic substrate
T1 sequence (P21397 whole entry): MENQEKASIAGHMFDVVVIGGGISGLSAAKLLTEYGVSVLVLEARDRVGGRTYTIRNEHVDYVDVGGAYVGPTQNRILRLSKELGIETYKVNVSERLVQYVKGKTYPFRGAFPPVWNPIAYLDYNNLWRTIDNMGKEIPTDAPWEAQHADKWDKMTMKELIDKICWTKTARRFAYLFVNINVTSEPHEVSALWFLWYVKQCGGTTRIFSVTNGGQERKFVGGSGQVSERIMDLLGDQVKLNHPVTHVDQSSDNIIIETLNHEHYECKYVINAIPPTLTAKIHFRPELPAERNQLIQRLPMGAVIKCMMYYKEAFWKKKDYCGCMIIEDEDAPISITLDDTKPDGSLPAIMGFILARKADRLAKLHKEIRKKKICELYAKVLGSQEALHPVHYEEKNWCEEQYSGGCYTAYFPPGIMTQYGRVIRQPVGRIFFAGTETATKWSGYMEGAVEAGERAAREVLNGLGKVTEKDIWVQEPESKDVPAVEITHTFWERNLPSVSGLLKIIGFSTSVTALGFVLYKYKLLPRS

[7] = species on record: Homo sapiens; experiment: Activity at histone demethylase in human MGC803 cells assessed as effect on H3K9me1 level up to 4 uM after 5 days by Western blot method; type: cell-based; method in brief: as §1
[8] = target: T2, MAO-B (Homo sapiens, UniProt P27338); experiment: Inhibition of MAO-B (unknown origin) at 1 uM using luciferin-derived luminogenic substrate by MAO-Glo assay relative to control; settings: MAO-B enzyme (unknown origin), probe luciferin-derived luminogenic substrate
T2 sequence (P27338 whole entry): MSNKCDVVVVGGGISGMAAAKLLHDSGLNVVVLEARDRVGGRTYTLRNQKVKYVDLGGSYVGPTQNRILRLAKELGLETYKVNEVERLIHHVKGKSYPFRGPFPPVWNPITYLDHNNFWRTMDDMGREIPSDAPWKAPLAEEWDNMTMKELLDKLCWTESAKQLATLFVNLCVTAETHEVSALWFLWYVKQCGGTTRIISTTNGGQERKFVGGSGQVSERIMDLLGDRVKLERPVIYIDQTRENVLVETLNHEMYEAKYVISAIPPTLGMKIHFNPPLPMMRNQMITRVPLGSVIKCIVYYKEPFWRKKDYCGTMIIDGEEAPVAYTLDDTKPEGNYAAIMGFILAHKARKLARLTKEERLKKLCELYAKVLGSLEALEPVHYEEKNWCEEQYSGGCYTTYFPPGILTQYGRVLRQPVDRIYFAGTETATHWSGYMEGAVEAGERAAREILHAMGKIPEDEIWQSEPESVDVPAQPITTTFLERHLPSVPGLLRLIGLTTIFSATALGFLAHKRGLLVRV

[9] = test system: MGC-803; experiment: Effect on LSD1 expression in human MGC803 cells up to 4 uM after 5 days by DAPI staining based immunofluorescence assay; type: cell-based; settings: mgc-803, 120 h
Method in brief: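 MGC-803 cells were seeded in 96-well plates and treated for 5 days at the indicated concentrations. LSD1 was stained by immunofluorescence, with DAPI used for cell counting. Each well was scored over 12 fields by high content analysis. Data are mean ± SD from at least three experiments.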

[10] = test system: MGC-803; experiment: Antimigratory activity against human MGC803 cells assessed as accumulation of E-cadherin at 0.5 to 2 uM after 24 hrs by Western blot method; type: functional, cell-based
Method in brief: (§2)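 MGC-803 cells were exposed for 24 h to three low concentrations. E-cadherin (epithelial marker) and N-cadherin (mesenchymal marker) were then probed by Western blot. Data are mean ± SD from at least three experiments.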

[11] = test system: MGC-803; experiment: Antimigratory activity against human MGC803 cells assessed as decrease in N-cadherin level at 0.5 to 2 uM after 24 hrs by Western blot method; type: functional, cell-based; method in brief: as §2
[12] = target: T2, MAO-B; experiment: Inhibition of MAO-B (unknown origin) at 10 uM using luciferin-derived luminogenic substrate by MAO-Glo assay relative to control; settings: MAO-B enzyme (unknown origin), probe luciferin-derived luminogenic substrate
[13] = species on record: Homo sapiens; experiment: Activity at histone demethylase in human MGC803 cells assessed as effect on H3K9me2 level up to 4 uM after 5 days by Western blot method; type: cell-based; method in brief: as §1
[14] = target: T1, MAO-A; experiment: Inhibition of MAO-A (unknown origin) at 10 uM using luciferin-derived luminogenic substrate by MAO-Glo assay relative to control; settings: MAO-A enzyme (unknown origin), probe luciferin-derived luminogenic substrate
[15] = test system: MGC-803; experiment: Antimigratory activity against human MGC803 cells at lower concentration after 24 hrs by Hoechst 33258 staining based transwell assay; type: functional, cell-based
Method in brief: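 Migration was measured by transwell assay read by high content analysis. MGC-803 cells were treated for 24 h at three low concentrations. Data are mean ± SD from at least three independent experiments, with significance at p < 0.01.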

[16] = target: T3, Lysine-specific histone demethylase 1A (Homo sapiens, UniProt O60341); settings: 600 uM
[17] = target: T3, Lysine-specific histone demethylase 1A; experiment: Inhibition of full length recombinant LSD1 (unknown origin) expressed in Escherichia coli […] using H3K4me2 as substrate by fluorescence assay

IC50 [1] [µM] | inhibition at 1 µM [6] [%] | inhibition at 1 µM [8] [%] | inhibition at 10 µM [12] [%] | inhibition at 10 µM [14] [%] | inhibition [16] | IC50 [17] [µM] | Compound | Activity [2] | Activity [3] | Activity [4] | Activity [5] | Activity [7] | Activity [9] | Activity [10] | Activity [11] | Activity [13] | Activity [15]
7.64 | 34 | 11 | 39 | 59 | – | – | c1ccc(CSc2nc(Sc3ccccn3)c3nnn(Cc4ccccc4)c3n2)cc1 | inactive | inactive | inactive | inactive | inactive | Non-Toxic | Active | Active | inactive | Active
> 125 | – | – | – | – | inactive | 0.041 | O=C(O)c1ccc(CN2CCC(CN[C@@H]3C[C@H]3c3ccccc3)CC2)cc1 [GSK2879552] | – | – | – | – | – | – | – | – | – | –
